Experiment: Sirolimus whole blood pharmacokinetics
Format: in vivo, human
Conditions: for AUC(0-inf) / Cmax / half-life / AUC / Tmax: human, whole blood, oral; for AUC: AUC [SD]; for Tmax: Tmax [SD]
In short: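 Advanced-cancer patients received oral sirolimus once weekly as 1 mg tablets. Week 1 was sirolimus alone. From week 2, ketoconazole was added: 200 mg bid on day 1, then 200 mg daily for 3 days. Whole blood was sampled predose and at 0.25, 0.5, 1, 2, 4, 8, 24 and 48 h in weeks 1–2, and predose in week 3. Analysis was noncompartmental. Cohort doses were re-estimated toward the target AUC assuming dose–AUC linearity.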

[1] = 30 mg, sirolimus alone study, 4 hours apart (total 60 mg), N=5, mean
[2] = 30 mg, sirolimus alone study, 24 hours apart (total 60 mg), N=3, mean
[3] = 45 mg, sirolimus alone study, 24 hours apart (total 90 mg), N=2, mean

AUC(0-inf) (1 mg, sirolimus 1 mg, with ketoconazole, n=6): 935 ng·h/mL | AUC(0-inf) (1 mg, sirolimus 1 mg, without ketoconazole, n=6): 186 ng·h/mL | Cmax (1 mg, Cmax, sirolimus 1 mg, with ketoconazole, n=6): 25.4 ng/mL | Cmax (1 mg, Cmax, sirolimus 1 mg, without ketoconazole, n=6): 5.4 ng/mL | half-life (1 mg, T1/2, sirolimus 1 mg, without ketoconazole, n=6): 82 h | AUC(0-inf) (2 mg, sirolimus 2 mg, with ketoconazole, n=6): 1350 ng·h/mL | AUC(0-inf) (2 mg, sirolimus 2 mg, without ketoconazole, n=6): 271 ng·h/mL | AUC(0-inf) (3 mg, sirolimus 3 mg, with ketoconazole, n=6): 2450 ng·h/mL | AUC(0-inf) (3 mg, sirolimus 3 mg, without ketoconazole, n=6): 400 ng·h/mL | Cmax (3 mg, Cmax, sirolimus 3 mg, with ketoconazole, n=6): 49.2 ng/mL | half-life (3 mg, T1/2, sirolimus 3 mg, with ketoconazole, n=6): 84 h | half-life (3 mg, T1/2, sirolimus 3 mg, without ketoconazole, n=6): 35 h | AUC(0-inf) (4 mg, sirolimus 4 mg, with ketoconazole, n=6): 2900 ng·h/mL | AUC(0-inf) (4 mg, sirolimus 4 mg, without ketoconazole, n=6): 456 ng·h/mL | Cmax (4 mg, Cmax, sirolimus 4 mg, with ketoconazole, n=6): 66.8 ng/mL | Cmax (4 mg, Cmax, sirolimus 4 mg, without ketoconazole, n=6): 21.3 ng/mL | half-life (4 mg, T1/2, sirolimus 4 mg, without ketoconazole, n=6): 36 h | AUC(0-inf) (5 mg, sirolimus 5 mg, with ketoconazole, n=6): 3140 ng·h/mL | AUC(0-inf) (5 mg, sirolimus 5 mg, without ketoconazole, n=6): 676 ng·h/mL | Cmax (5 mg, Cmax, sirolimus 5 mg, with ketoconazole, n=6): 71.2 ng/mL | Cmax (5 mg, Cmax, sirolimus 5 mg, without ketoconazole, n=6): 25.8 ng/mL | half-life (5 mg, T1/2, sirolimus 5 mg, with ketoconazole, n=6): 57 h | half-life (5 mg, T1/2, sirolimus 5 mg, without ketoconazole, n=6): 35 h | AUC(0-inf) (6 mg, sirolimus 6 mg, with ketoconazole, n=3): 2620 ng·h/mL | AUC(0-inf) (6 mg, sirolimus 6 mg, without ketoconazole, n=3): 510 ng·h/mL | Cmax (6 mg, Cmax, sirolimus 6 mg, with ketoconazole, n=3): 74.6 ng/mL | Cmax (6 mg, Cmax, sirolimus 6 mg, without ketoconazole, n=3): 15 ng/mL | half-life (6 mg, T1/2, sirolimus 6 mg, without ketoconazole, n=3): 78 h | AUC(0-inf) (8 mg, sirolimus 8 mg, with ketoconazole, n=1): 1620 ng·h/mL | AUC(0-inf) (8 mg, sirolimus 8 mg, without ketoconazole, n=1): 420 ng·h/mL | Cmax (8 mg, Cmax, sirolimus 8 mg, with ketoconazole, n=1): 85.2 ng/mL | Cmax (8 mg, Cmax, sirolimus 8 mg, without ketoconazole, n=1): 25.2 ng/mL | half-life (8 mg, T1/2, sirolimus 8 mg, with ketoconazole, n=1): 34 h | half-life (8 mg, T1/2, sirolimus 8 mg, without ketoconazole, n=1): 18 h | AUC(0-inf) (16 mg, sirolimus 16 mg, with ketoconazole, n=2): 5010 ng·h/mL | Cmax (16 mg, Cmax, sirolimus 16 mg, with ketoconazole, n=2): 123 ng/mL | half-life (16 mg, T1/2, sirolimus 16 mg, with ketoconazole, n=2): 32 h | AUC [1]: 2050 ng·h/mL | AUC [2]: 3680 ng·h/mL | Cmax (30 mg, Cmax [SD], sirolimus alone study, 4 hours apart (total 60 mg), N=5, mean): 32.9 ng/mL | Cmax (30 mg, Cmax [SD], sirolimus alone study, 24 hours apart (total 60 mg), N=3, mean): 83.9 ng/mL | Tmax [1]: 2.2 h | Tmax [2]: 2.3 h | AUC [3]: 3360 ng·h/mL | Cmax (45 mg, Cmax [SD], sirolimus alone study, 24 hours apart (total 90 mg), N=2, mean): 42.8 ng/mL | Tmax [3]: 2.1 h | CL/F (sirolimus 1 mg, with ketoconazole, n=6): 1.2 L/h | CL/F (sirolimus 1 mg, without ketoconazole, n=6): 10.3 L/h | CL/F (sirolimus 2 mg, with ketoconazole, n=6): 1.8 L/h | CL/F (sirolimus 2 mg, without ketoconazole, n=6): 9.5 L/h | CL/F (sirolimus 3 mg, with ketoconazole, n=6): 1.6 L/h | CL/F (sirolimus 3 mg, without ketoconazole, n=6): 8.0 L/h | CL/F (sirolimus 4 mg, with ketoconazole, n=6): 2.1 L/h | CL/F (sirolimus 4 mg, without ketoconazole, n=6): 10.0 L/h | CL/F (sirolimus 5 mg, with ketoconazole, n=6): 2.8 L/h | CL/F (sirolimus 5 mg, without ketoconazole, n=6): 9.0 L/h | CL/F (sirolimus 6 mg, with ketoconazole, n=3): 2.6 L/h | CL/F (sirolimus 6 mg, without ketoconazole, n=3): 15.6 L/h | CL/F (sirolimus 8 mg, with ketoconazole, n=1): 4.9 L/h | CL/F (sirolimus 8 mg, without ketoconazole, n=1): 19.1 L/h | CL/F (sirolimus 15 mg, with grapefruit juice, n=5): 5.9 L/h | CL/F (sirolimus 15 mg, without grapefruit juice, n=5): 20.5 L/h | CL/F (sirolimus 16 mg, with ketoconazole, n=2): 3.2 L/h | CL/F (sirolimus 16 mg, without ketoconazole, n=2): 11.2 L/h | CL/F (sirolimus 20 mg, with grapefruit juice, n=5): 11.5 L/h | CL/F (sirolimus 20 mg, without grapefruit juice, n=5): 36.9 L/h | CL/F (sirolimus 25 mg, with grapefruit juice, n=4): 9.2 L/h | CL/F (sirolimus 25 mg, without grapefruit juice, n=4): 32.6 L/h | CL/F (sirolimus 30 mg, with grapefruit juice, n=5): 12.6 L/h | CL/F (sirolimus 30 mg, without grapefruit juice, n=5): 18.7 L/h | CL/F (sirolimus 35 mg, with grapefruit juice, n=8): 12.8 L/h | CL/F (sirolimus 35 mg, without grapefruit juice, n=8): 29.4 L/h | CL/F [SD] (sirolimus alone study, 30 mg, 4 hours apart (total 60 mg), N=5, mean): 19.786 [15.2] l/h | CL/F [SD] (sirolimus alone study, 30 mg, 24 hours apart (total 60 mg), N=3, mean): 17.087 [2.90] l/h | CL/F [SD] (sirolimus alone study, 45 mg, 24 hours apart (total 90 mg), N=2, mean): 26.842 [1.1] l/h | CL/F [SD] (sirolimus alone study, dose cohort 10 mg, N=6, mean): 16.922 [6.08] l/h | CL/F [SD] (sirolimus alone study, dose cohort 20 mg, N=7, mean): 18.736 [11.0] l/h | CL/F [SD] (sirolimus alone study, dose cohort 30 mg, N=6, mean): 16.148 [10.4] l/h | CL/F [SD] (sirolimus alone study, dose cohort 60 mg, N=8, mean): 19.588 [13.6] l/h | Sirolimus dose at which target AUC of 3810 ng-hr/ml was achieved/observed (sirolimus plus grapefruit juice study): 25 mg | Sirolimus dose at which target AUC of 3810 ng-hr/ml was achieved (sirolimus plus ketoconazole study): 16 mg
SMILES: CO[C@H]1C[C@@H]2CC[C@@H](C)[C@@](O)(O2)C(=O)C(=O)N2CCCC[C@H]2C(=O)O[C@H]([C@H](C)C[C@@H]2CC[C@@H](O)[C@H](OC)C2)CC(=O)[C@H](C)/C=C(\C)[C@@H](O)[C@@H](OC)C(=O)[C@H](C)C[C@H](C)/C=C/C=C/C=C/1C [Sirolimus]

Reference: publication PMC4410974 (Clinical cancer research : an official journal of the …, 2012)
